Reference: ChEMBL document CHEMBL4219214, “Callyspongiamides A and B, sterol O-acyltransferase inhibitors, from the Indonesian marine sponge Callyspongia sp” (Bioorg Med Chem Lett, 2018)
pIC50: −log10 of the molar value.

Tests used:
CHO [1] = experiment: Effect on cell morphology in CHO cells expressing African green monkey SOAT2 up to 21 to 23 uM; format: ADME, cell-based, Cricetulus griseus; conditions: chinese hamster
CHO [2] = experiment: Effect on phospholipid synthesis in CHO cells expressing African green monkey SOAT1 up to 21 to 23 uM; format: ADME, cell-based, Cricetulus griseus; conditions: chinese hamster
Outline: (§1)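 SOAT1- or SOAT2-expressing CHO cells were grown in Ham's F-12 with MEM vitamins, geneticin (300 μg/mL) and 10% heat-inactivated FBS at 37 °C, 5% CO2. Cells were seeded at 1.25 × 10⁵/well, recovered overnight, and used at ≥80% confluence. Compound stocks in CH3OH (0–1 mg/mL) were added with [14C]oleic acid (1 nmol) for 6 h. Lipids were Bligh–Dyer extracted, and [14C]PL was resolved by TLC and imaged.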

[3] = target: T1, Sterol O-acyltransferase 1 (Chlorocebus aethiops, UniProt O77760); experiment: Inhibition of African green monkey SOAT1 isolated from CHO cell microsomes assessed as decrease in [14C]CE synthesis from [1-14C]oleoyl-CoA after 5 mins
T1 sequence (O77760 whole entry): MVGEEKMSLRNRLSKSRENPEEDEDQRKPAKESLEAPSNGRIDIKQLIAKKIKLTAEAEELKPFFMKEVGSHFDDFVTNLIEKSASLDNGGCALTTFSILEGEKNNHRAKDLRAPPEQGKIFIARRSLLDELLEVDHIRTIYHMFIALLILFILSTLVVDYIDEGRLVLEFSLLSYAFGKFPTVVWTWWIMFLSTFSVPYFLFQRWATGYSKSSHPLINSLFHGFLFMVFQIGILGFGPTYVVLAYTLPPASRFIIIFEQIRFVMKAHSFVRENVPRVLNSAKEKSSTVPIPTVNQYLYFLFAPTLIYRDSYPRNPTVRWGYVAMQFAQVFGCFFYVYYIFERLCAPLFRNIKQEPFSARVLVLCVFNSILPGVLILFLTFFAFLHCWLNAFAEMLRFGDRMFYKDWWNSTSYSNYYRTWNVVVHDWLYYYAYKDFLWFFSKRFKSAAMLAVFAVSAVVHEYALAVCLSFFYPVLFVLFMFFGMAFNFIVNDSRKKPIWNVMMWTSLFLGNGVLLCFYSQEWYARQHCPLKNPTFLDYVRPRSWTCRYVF

Chlorocebus aethiops [4] = species: Chlorocebus aethiops; experiment: Selectivity index, ratio of IC50 for African green monkey SOAT1 isolated from CHO cell microsomes to IC50 for African green monkey SOAT2 isolated from CHO cell microsomes
Outline: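 Microsomes were made by homogenizing SOAT1- or SOAT2-CHO cells in sucrose/KCl/KH2PO4/EDTA buffer (pH 7.2) and pelleting at 100,000 × g, 1 h, 4 °C. They were incubated with fatty-acid-free BSA and compound in methanol, and the reaction was started with [1-14C]oleoyl-CoA for 5 min at 37 °C. It was stopped with CHCl3:MeOH 2:1, and [14C]CE was measured by TLC radioimaging. Values are mean ± SD, n = 3. SI = log(IC50 SOAT1/IC50 SOAT2).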

[5] = target: T2, Sterol O-acyltransferase 2 (Chlorocebus aethiops, UniProt O77759); experiment: Inhibition of African green monkey SOAT2 expressed in CHO cells assessed as decrease in [14C]CE synthesis from [14C]oleic acid after 6 hrs; format: cell-based
T2 sequence (O77759 whole entry): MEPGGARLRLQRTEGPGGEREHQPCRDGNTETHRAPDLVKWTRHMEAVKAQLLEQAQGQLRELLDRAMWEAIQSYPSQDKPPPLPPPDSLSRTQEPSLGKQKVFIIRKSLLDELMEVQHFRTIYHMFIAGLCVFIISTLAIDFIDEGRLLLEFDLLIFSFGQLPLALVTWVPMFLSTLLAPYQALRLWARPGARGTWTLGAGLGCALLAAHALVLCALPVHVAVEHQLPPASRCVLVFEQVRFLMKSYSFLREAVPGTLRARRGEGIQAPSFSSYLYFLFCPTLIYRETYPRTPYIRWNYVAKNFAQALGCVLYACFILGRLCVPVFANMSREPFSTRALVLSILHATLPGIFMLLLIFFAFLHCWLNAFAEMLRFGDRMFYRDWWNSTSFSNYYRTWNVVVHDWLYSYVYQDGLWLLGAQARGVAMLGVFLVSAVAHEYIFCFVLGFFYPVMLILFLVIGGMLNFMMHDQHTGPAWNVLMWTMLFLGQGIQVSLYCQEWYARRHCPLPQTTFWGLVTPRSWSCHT

CHO [6] = experiment: Effect on cell morphology in CHO cells expressing African green monkey SOAT1 up to 21 to 23 uM; format: ADME, cell-based, Cricetulus griseus; conditions: chinese hamster
[7] = target: T2, Sterol O-acyltransferase 2; experiment: Inhibition of African green monkey SOAT2 isolated from CHO cell microsomes assessed as decrease in [14C]CE synthesis from [1-14C]oleoyl-CoA after 5 mins
CHO [8] = experiment: Effect on phospholipid synthesis in CHO cells expressing African green monkey SOAT2 up to 21 to 23 uM; format: ADME, cell-based, Cricetulus griseus; conditions: chinese hamster; outline: as §1
[9] = target: T1, Sterol O-acyltransferase 1; experiment: Inhibition of African green monkey SOAT1 expressed in CHO cells assessed as decrease in [14C]CE synthesis from [14C]oleic acid after 6 hrs; format: cell-based
Chlorocebus aethiops [10] = species: Chlorocebus aethiops; experiment: Selectivity index, ratio of IC50 for African green monkey SOAT1 expressed in CHO cells to IC50 for African green monkey SOAT2 expressed in CHO cells; format: cell-based
Outline: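 Monolayers of SOAT1- or SOAT2-CHO cells (≥80% confluent, overnight recovery) got CH3OH compound stocks (0–1 mg/mL) plus [14C]oleic acid (1 nmol, 1.85 kBq) for 6 h at 37 °C. Cells were SDS-lysed and Bligh–Dyer extracted, and [14C]CE was quantified by TLC radioimaging as percent of control. IC50s came from triplicate experiments, mean ± SD. SI = log(IC50 SOAT1/IC50 SOAT2).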

pIC50 [3] | -log(RatioIC50) (Chlorocebus aethiops [4]) | pIC50 [5] | pIC50 [7] | pIC50 [9] | Structure (SMILES) | Activity (CHO [1]) | Activity (CHO [2]) | Activity (CHO [6]) | Activity (CHO [8]) | -log(RatioIC50) (Chlorocebus aethiops [10]) | log(RatioIC50) (Chlorocebus aethiops [10])
6.00 | 0.51 | 5.62 | 5.49 | 5.92 | CCC(=O)[C@H](C[C@H](C)C(Cl)(Cl)Cl)NC(=O)/C=C/[C@H](C)C(Cl)(Cl)Cl | Non-Toxic | Non-Toxic | Non-Toxic | Non-Toxic | 0.3 | –
5.68 | 0.4 | 5.38 | 5.28 | 5.28 | C[C@@H](C[C@H]1C(=O)N(C)[C@@H](C[C@H](C)C(Cl)(Cl)Cl)C(=O)N1C)C(Cl)(Cl)Cl | Non-Toxic | Non-Toxic | Non-Toxic | Non-Toxic | – | 0.092
6.64 | 0.57 | 5.55 | 6.07 | 6.11 | CCC(=O)[C@H](C[C@H](C)C(Cl)(Cl)Cl)NC(=O)[C@H](C[C@H](C)C(Cl)(Cl)Cl)N(C)C | Non-Toxic | Non-Toxic | Non-Toxic | Non-Toxic | 0.56 | –
